ChEMBL document CHEMBL1143136 (J Med Chem, 2008)
Where a SMILES comes first, the peptide text is derived from it. The star is where a group is joined. Trt = c1ccc(C(c2ccccc2)(c2ccccc2)*)cc1

Legend:
[1] = tested on: HeLa; assay: Induction of mitotic arrest in human HeLa cells assessed as monoastral spindle formation after 24 hrs; assay type: functional, cell-based
[2] = tested on: HeLa; assay: Cell cycle arrest in human HeLa cells assessed as accumulation at G2/M phase at 1 uM after 24 hrs; assay type: functional
Procedure, shortened: (§1)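 HeLa cells grown in DMEM with 10% FBS at 37 °C, 5% CO2, in 60 mm dishes, exposed to drug for 24 h. Drugs were diluted in medium from 50 mM DMSO stocks. Cells were fixed in 90% methanol at −20 °C and stained with propidium iodide. Flow cytometry gave the percentage of cells with 4N DNA content (G2/M).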

[3] = tested on: HeLa; assay: Cell cycle arrest in human HeLa cells assessed as accumulation at G2/M phase at 5 uM after 24 hrs; assay type: functional; procedure, shortened: as §1
[4] = tested on: HeLa; assay: Induction of mitotic arrest in human HeLa cells after 24 hrs; assay type: functional, cell-based
Procedure, shortened: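 A concentration series was given to HeLa cells for 24 h (DMEM, 10% FBS, 37 °C, 5% CO2). Cells were fixed in methanol at −20 °C, then stained with MPM-2 antibody/FITC secondary and propidium iodide. Two-dimensional flow cytometry followed.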

[5] = tested on: HeLa; assay: Induction of mitotic arrest in human HeLa cells at 1 uM assessed as MPM2 antibody positive cells after 24 hrs; assay type: functional
Procedure, shortened: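 HeLa cells (DMEM, 10% FBS, 37 °C, 5% CO2) were drug-treated for 24 h, then fixed in 90% methanol at −20 °C. They were labelled with MPM-2 mitotic phospho-epitope antibody plus FITC anti-mouse IgG, and with propidium iodide. Two-dimensional flow cytometry gave the percentage of 4N-arrested cells that were MPM2-positive.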

[6] = cells; conditions: Homo sapiens, NCI60

Compound	EC50 [1] [µM]	Activity [2] [%]	also measured
COC(=O)[C@@H](N)CSC(c1ccccc1)(c1ccccc1)c1ccccc1	1.08	20.2	Activity [3]: 72.4%
CCCCC(SC[C@H](N)C(=O)O)(c1ccccc1)c1ccccc1	1.4	19.1	Activity [3]: 71.1%
CC(C)C(SC[C@H](N)C(=O)O)(c1ccccc1)c1ccccc1	1.08	22.6	Activity [3]: 59.1%
N[C@@H](CSC(c1ccccc1)(c1ccc(CO)cc1)c1ccc(CO)cc1)C(=O)O	> 5	–	–
N[C@@H](CSC(c1ccccc1)(c1ccccc1)c1ccc2c(c1)OCO2)C(=O)O	1.37	24.3	Activity [3]: 68%
N[C@@H](CSC(c1ccccc1)(c1ccccc1)c1ccc2ccccc2c1)C(=O)O	0.33	68.1	EC50 [4]: 0.6 µM; Activity [5]: 79.9%
N[C@@H](CSC1(c2ccccc2)c2ccccc2-c2ccccc21)C(=O)O	> 5	–	–
NCCCSC(c1ccccc1)(c1ccccc1)c1ccccc1	> 5	–	–
N[C@@H](CSC1(c2ccc(F)cc2)c2ccccc2-c2ccccc21)C(=O)O	> 5	–	–
N[C@@H](CSC(c1ccccc1)(c1ccccc1)C1CCCCC1)C(=O)O	1.85	19.9	Activity [3]: 55.2%
N[C@@H](CSC(c1ccccc1)(c1ccccc1)c1ccc(O)cc1)C(=O)O	> 5	–	–
NCCCCSC(c1ccccc1)(c1ccccc1)c1ccccc1	> 5	–	–
N[C@@H](CSC(c1ccccc1)(c1ccccc1)c1ccccc1)C(=O)NCC(=O)O	> 5	–	–
N[C@@H](CSC1(c2ccc(Cl)cc2)c2ccccc2-c2ccccc21)C(=O)O	> 5	–	–
CC(=O)N[C@@H](CSC1(c2ccccc2)c2ccccc2-c2ccccc21)C(=O)O	> 5	–	–
COc1ccc(C(SC[C@H](N)C(=O)O)(c2ccccc2)c2ccc(OC)cc2)cc1	> 5	–	–
N[C@@H](CSC(c1ccccc1)(c1ccc(-c2ccccc2)cc1)c1ccc(-c2ccccc2)cc1)C(=O)O	> 5	–	–
N[C@@H](CSC(c1ccccc1)(c1ccccc1)c1cccc2ccccc12)C(=O)O	> 5	–	–
COc1ccc(C(SC[C@H](N)C(=O)O)(c2ccccc2)c2ccccc2)cc1	0.2	69	EC50 [4]: 0.3 µM; Activity [5]: 81.6%
CCC(SC[C@H](N)C(=O)O)(c1ccccc1)c1ccccc1	> 5	–	–
CC(SC[C@H](N)C(=O)O)(c1ccccc1)c1ccccc1	> 5	–	–

Compound	EC50 [1] [µM]	Activity [2] [%]	also measured
NCCSC(c1ccccc1)(c1ccccc1)c1ccccc1	1.08	21.1	Activity [3]: 65.8%
CC(C)(SC(c1ccccc1)(c1ccccc1)c1ccccc1)C(N)C(=O)O (centres undefined)	> 5	–	–
N[C@@H](CSC(c1ccccc1)(c1ccccc1)c1ccc(Cl)cc1)C(=O)O	0.51	48.5	Activity [3]: 74.7%; EC50 [4]: 0.66 µM
Cc1ccc(C(SC[C@H](N)C(=O)O)(c2ccccc2)c2ccc(C)cc2)cc1	0.53	50.8	Activity [3]: 70.9%; EC50 [4]: 1 µM
O=C(O)C(CSC(c1ccccc1)(c1ccccc1)c1ccccc1)/N=C/c1cccs1 (centres undefined)	> 5	–	–
CC(NC(=O)[C@@H](N)CSC(c1ccccc1)(c1ccccc1)c1ccccc1)C(=O)O (some centres undefined)	> 5	–	–
Cc1ccc(C(SC[C@H](N)C(=O)O)(c2ccc(C)cc2)c2ccc(C)cc2)cc1	3.1	–	Activity [3]: 34.1%
Cc1ccc(C2(SC[C@H](N)C(=O)O)c3ccccc3-c3ccccc32)cc1	> 5	–	–
N[C@@H](CSC(c1ccccc1)(c1ccccc1)c1ccc(CO)cc1)C(=O)O	> 5	–	–
N[C@@H](CSC(c1ccccc1)(c1ccccc1)c1ccc(Br)cc1)C(=O)O	0.31	68.7	EC50 [4]: 0.45 µM; Activity [5]: 77.4%
N[C@@H](CSC(c1ccccc1)(c1ccccc1)c1ccc(F)cc1)C(=O)O	1.55	24	Activity [3]: 68.8%
N[C@@H](COC(c1ccccc1)(c1ccccc1)c1ccccc1)C(=O)O	> 5	–	–
N[C@@H](CSC1(c2cccc3ccccc23)c2ccccc2-c2ccccc21)C(=O)O	> 5	–	–
Cc1ccc(C(SC[C@H](N)C(=O)O)(c2ccccc2)c2ccccc2)cc1	0.21	71	EC50 [4]: 0.33 µM; Activity [5]: 84.1%
N[C@@H](CSC(c1ccccc1)c1ccccc1)C(=O)O	> 5	–	–
N[C@@H](CSC(c1ccccc1)(c1ccccc1)c1ccccc1)C(=O)OC(c1ccccc1)c1ccccc1	> 5	–	–
N[C@@H](CSC(c1ccccc1)(c1ccccc1)c1ccccc1)C(=O)N[C@@H](CSC(c1ccccc1)(c1ccccc1)c1ccccc1)C(=O)O (H-Cys(Trt)-Cys(Trt)-OH)	> 5	–	–
COC(=O)[C@H](CC(C)C)NC(=O)[C@@H](N)CSC(c1ccccc1)(c1ccccc1)c1ccccc1 (H-Cys(Trt)-Leu-OMe)	5	–	–
COC(=O)[C@@H](NC(=O)[C@@H](N)CSC(c1ccccc1)(c1ccccc1)c1ccccc1)C(C)C (H-Cys(Trt)-Val-OMe)	3.5	–	Activity [3]: 21.8%
N[C@@H](CSC(c1ccccc1)(c1ccccc1)c1ccccc1)C(=O)O [S-TRITYL-L-CYSTEINE]	0.7	23.1	Activity [3]: 75.8%; EC50 [4]: 1.7 µM; GI50 [6]: 1.31 µM
